From ChEMBL document CHEMBL1123010, “Nucleosides. 133. Synthesis of 5-alkenyl-1-(2-deoxy-2-fluoro-beta-D-arabinofuranosyl)cytosines and related pyrimidine nucleosides as potential antiviral agents” (J Med Chem, 1985)

Tested on: Human alphaherpesvirus 2
Experiment: Antiviral activity against herpes simplex type-2 expressed as ED90
Assay type: functional
Conditions: not given
Summary of the method: (§1)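 Plaque reduction in confluent mycoplasma-free Vero cells infected with HSV-1 strain F or HSV-2 strain G (about 100 plaques/well), rocked 1 h, inoculum removed, PBS (pH 7.2) wash. Five or more drug concentrations in maintenance medium with 0.1% pooled human globulin, in replicate.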

Compound	ED90 [nM]
O=c1[nH]c(=O)n([C@@H]2O[C@H](CO)[C@@H](O)[C@@H]2F)cc1/C=C/Cl	5500
O=c1[nH]c(=O)n([C@@H]2O[C@H](CO)[C@@H](O)[C@@H]2F)cc1/C=C/Br	730
Cc1cn([C@@H]2O[C@H](CO)[C@@H](O)[C@@H]2F)c(=O)nc1N	100
O=c1[nH]c(=O)n([C@@H]2O[C@H](CO)[C@@H](O)[C@@H]2F)cc1/C=C/I	840
Cc1cn([C@@H]2O[C@H](CO)[C@@H](O)[C@@H]2F)c(=O)[nH]c1=O [5-METHYL-2'-FLUOROARAURACIL]	90
C=Cc1cn([C@@H]2O[C@H](CO)[C@@H](O)[C@@H]2F)c(=O)[nH]c1=O	560
C[Si](C)(C)C#Cc1cn([C@@H]2O[C@H](CO)[C@@H](O)[C@@H]2F)c(=O)[nH]c1=O	32100
Nc1nc(=O)n([C@@H]2O[C@H](CO)[C@@H](O)[C@@H]2F)cc1/C=C/I	2300

Tested on: P815
Experiment: In vitro inhibitory activity against P815/0 cell line
Assay type: functional
Conditions: Mus musculus, read-out: ID50 (the source's name)
Summary of the method: (§2)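 Mouse leukemia cells (L1210/0, P815/0, P815/Ara-C) at 4×10^4 cells/mL in McCoy's 5A with 15% fetal calf serum, nucleoside added as 20-fold concentrate; 96 h at 37 °C in 5% CO2. Cells Coulter-counted, percent growth inhibition and 50% growth-inhibiting concentration calculated.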

Compound	IC50 [nM]
Cc1cn([C@@H]2O[C@H](CO)[C@@H](O)[C@@H]2F)c(=O)[nH]c1=O [5-METHYL-2'-FLUOROARAURACIL]	980
C=Cc1cn([C@@H]2O[C@H](CO)[C@@H](O)[C@@H]2F)c(=O)[nH]c1=O	20800
C[Si](C)(C)C#Cc1cn([C@@H]2O[C@H](CO)[C@@H](O)[C@@H]2F)c(=O)[nH]c1=O	9800

Tested on: Human alphaherpesvirus 2 (HSV-2)
Experiment: Ratio of ID50/ID90 in HSV-2
Assay type: ADME, organism-based
Conditions: human alphaherpesvirus 2, in vivo
Summary of the method: (§3)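 Ratio of two measurements. ID50 came from 3-day growth of rapidly dividing Vero cells, by linear regression. ED90 came from plaque reduction in confluent Vero cells infected with HSV-1 strain F or HSV-2 strain G (about 100 plaques/well). After 1 h adsorption, compounds were added at ≥5 concentrations in medium with 0.1% human globulin. Plaques grew 48 h, then were formalin-fixed, crystal-violet-stained and counted; regression was against log concentration.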

Compound	selectivity ratio
Nc1nc(=O)n([C@@H]2O[C@H](CO)[C@@H](O)[C@@H]2F)cc1/C=C/I	> 87

Tested on: Human alphaherpesvirus 1
Experiment: Antiviral activity against herpes simplex type-1 expressed as ED90
Assay type: functional
Conditions: not given
Summary of the method: as §1

Compound	ED90 [nM]
O=c1[nH]c(=O)n([C@@H]2O[C@H](CO)[C@@H](O)[C@@H]2F)cc1/C=C/Cl	700
O=c1[nH]c(=O)n([C@@H]2O[C@H](CO)[C@@H](O)[C@@H]2F)cc1/C=C/Br	470
Cc1cn([C@@H]2O[C@H](CO)[C@@H](O)[C@@H]2F)c(=O)nc1N	48
O=c1[nH]c(=O)n([C@@H]2O[C@H](CO)[C@@H](O)[C@@H]2F)cc1/C=C/I	110
Cc1cn([C@@H]2O[C@H](CO)[C@@H](O)[C@@H]2F)c(=O)[nH]c1=O [5-METHYL-2'-FLUOROARAURACIL]	42
C=Cc1cn([C@@H]2O[C@H](CO)[C@@H](O)[C@@H]2F)c(=O)[nH]c1=O	43
C[Si](C)(C)C#Cc1cn([C@@H]2O[C@H](CO)[C@@H](O)[C@@H]2F)c(=O)[nH]c1=O	39500
Nc1nc(=O)n([C@@H]2O[C@H](CO)[C@@H](O)[C@@H]2F)cc1/C=C/I	740

Tested on: Human alphaherpesvirus 1 (HSV-1)
Experiment: Ratio of ID50/ID90 in HSV-1
Assay type: ADME, organism-based
Conditions: human alphaherpesvirus 1, in vivo
Summary of the method: as §3

Compound	selectivity ratio
Nc1nc(=O)n([C@@H]2O[C@H](CO)[C@@H](O)[C@@H]2F)cc1/C=C/I	> 270

Tested on: Human alphaherpesvirus 1 (HSV-1)
Experiment: Ratio of ID50/ID90 in HSV-1 infected cells
Assay type: ADME, organism-based
Conditions: human alphaherpesvirus 1, HSV-1 infected cells; read-out: Therapeutic index
Summary of the method: as §3

Compound	selectivity ratio
O=c1[nH]c(=O)n([C@@H]2O[C@H](CO)[C@@H](O)[C@@H]2F)cc1/C=C/Cl	227
O=c1[nH]c(=O)n([C@@H]2O[C@H](CO)[C@@H](O)[C@@H]2F)cc1/C=C/Br	216
O=c1[nH]c(=O)n([C@@H]2O[C@H](CO)[C@@H](O)[C@@H]2F)cc1/C=C/I	509
C=Cc1cn([C@@H]2O[C@H](CO)[C@@H](O)[C@@H]2F)c(=O)[nH]c1=O	251
C[Si](C)(C)C#Cc1cn([C@@H]2O[C@H](CO)[C@@H](O)[C@@H]2F)c(=O)[nH]c1=O	0.4

Molecular target: T1, Thymidine kinase (Human herpesvirus 2) (UniProt Q6L709)
T1 sequence (whole entry): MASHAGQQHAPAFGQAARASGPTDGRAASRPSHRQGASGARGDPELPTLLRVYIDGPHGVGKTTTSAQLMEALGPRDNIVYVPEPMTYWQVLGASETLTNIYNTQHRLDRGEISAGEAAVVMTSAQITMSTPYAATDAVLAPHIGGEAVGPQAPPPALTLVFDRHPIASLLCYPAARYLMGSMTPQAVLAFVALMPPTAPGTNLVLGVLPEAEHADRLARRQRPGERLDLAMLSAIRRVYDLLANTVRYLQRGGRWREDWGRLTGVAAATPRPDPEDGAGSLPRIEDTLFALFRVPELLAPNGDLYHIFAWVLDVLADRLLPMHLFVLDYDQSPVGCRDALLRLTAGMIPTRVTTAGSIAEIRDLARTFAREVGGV
Experiment: Effect on thymidine kinase in the herpes simplex type-2 infected cells
Assay type: functional
Set-up: concentration or dose not given beside the values
Conditions: not given

Compound	Control [%]
O=c1[nH]c(=O)n([C@@H]2O[C@H](CO)[C@@H](O)[C@@H]2F)cc1/C=C/Cl	106
O=c1[nH]c(=O)n([C@@H]2O[C@H](CO)[C@@H](O)[C@@H]2F)cc1/C=C/Br	86
Cc1cn([C@@H]2O[C@H](CO)[C@@H](O)[C@@H]2F)c(=O)nc1N	110
O=c1[nH]c(=O)n([C@@H]2O[C@H](CO)[C@@H](O)[C@@H]2F)cc1/C=C/I	96.2
Cc1cn([C@@H]2O[C@H](CO)[C@@H](O)[C@@H]2F)c(=O)[nH]c1=O [5-METHYL-2'-FLUOROARAURACIL]	94.1
C=Cc1cn([C@@H]2O[C@H](CO)[C@@H](O)[C@@H]2F)c(=O)[nH]c1=O	109
C[Si](C)(C)C#Cc1cn([C@@H]2O[C@H](CO)[C@@H](O)[C@@H]2F)c(=O)[nH]c1=O	95.8
Nc1nc(=O)n([C@@H]2O[C@H](CO)[C@@H](O)[C@@H]2F)cc1/C=C/I	101

Tested on: Human alphaherpesvirus 2
Experiment: Antiviral activity against herpes simplex type-2 expressed as ED50
Assay type: functional
Conditions: read-out: ED50 (the source's name)
Summary of the method: as §1

Compound	EC50 [nM]
O=c1[nH]c(=O)n([C@@H]2O[C@H](CO)[C@@H](O)[C@@H]2F)cc1/C=C/Cl	520
O=c1[nH]c(=O)n([C@@H]2O[C@H](CO)[C@@H](O)[C@@H]2F)cc1/C=C/Br	130
Cc1cn([C@@H]2O[C@H](CO)[C@@H](O)[C@@H]2F)c(=O)nc1N	26
O=c1[nH]c(=O)n([C@@H]2O[C@H](CO)[C@@H](O)[C@@H]2F)cc1/C=C/I	150
Cc1cn([C@@H]2O[C@H](CO)[C@@H](O)[C@@H]2F)c(=O)[nH]c1=O [5-METHYL-2'-FLUOROARAURACIL]	23
C=Cc1cn([C@@H]2O[C@H](CO)[C@@H](O)[C@@H]2F)c(=O)[nH]c1=O	90
C[Si](C)(C)C#Cc1cn([C@@H]2O[C@H](CO)[C@@H](O)[C@@H]2F)c(=O)[nH]c1=O	5100
Nc1nc(=O)n([C@@H]2O[C@H](CO)[C@@H](O)[C@@H]2F)cc1/C=C/I	27

Tested on: Human alphaherpesvirus 2 (HSV-2)
Experiment: Ratio of ID50/ID90 in HSV-2 infected cells
Assay type: ADME, organism-based
Conditions: human alphaherpesvirus 2, HSV-2 infected cells; read-out: Therapeutic index
Summary of the method: as §3

Compound	selectivity ratio
O=c1[nH]c(=O)n([C@@H]2O[C@H](CO)[C@@H](O)[C@@H]2F)cc1/C=C/Cl	29
O=c1[nH]c(=O)n([C@@H]2O[C@H](CO)[C@@H](O)[C@@H]2F)cc1/C=C/Br	138
Cc1cn([C@@H]2O[C@H](CO)[C@@H](O)[C@@H]2F)c(=O)nc1N	15
O=c1[nH]c(=O)n([C@@H]2O[C@H](CO)[C@@H](O)[C@@H]2F)cc1/C=C/I	67
C=Cc1cn([C@@H]2O[C@H](CO)[C@@H](O)[C@@H]2F)c(=O)[nH]c1=O	19
C[Si](C)(C)C#Cc1cn([C@@H]2O[C@H](CO)[C@@H](O)[C@@H]2F)c(=O)[nH]c1=O	0.5

Tested on: Vero
Experiment: Cytotoxic activity against vero cells was evaluated.
Assay type: functional
Conditions: Chlorocebus sabaeus, read-out: ID50 (the source's name)
Summary of the method: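 Drug toxicity measured in rapidly dividing Vero cells over 3 days; 50% inhibitory dose (ID50) derived by linear regression analysis.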

Compound	IC50 [nM]
O=c1[nH]c(=O)n([C@@H]2O[C@H](CO)[C@@H](O)[C@@H]2F)cc1/C=C/Cl	159000
O=c1[nH]c(=O)n([C@@H]2O[C@H](CO)[C@@H](O)[C@@H]2F)cc1/C=C/Br	101000
Cc1cn([C@@H]2O[C@H](CO)[C@@H](O)[C@@H]2F)c(=O)nc1N	1500
O=c1[nH]c(=O)n([C@@H]2O[C@H](CO)[C@@H](O)[C@@H]2F)cc1/C=C/I	56000
Cc1cn([C@@H]2O[C@H](CO)[C@@H](O)[C@@H]2F)c(=O)[nH]c1=O [5-METHYL-2'-FLUOROARAURACIL]	2800
C=Cc1cn([C@@H]2O[C@H](CO)[C@@H](O)[C@@H]2F)c(=O)[nH]c1=O	10800
C[Si](C)(C)C#Cc1cn([C@@H]2O[C@H](CO)[C@@H](O)[C@@H]2F)c(=O)[nH]c1=O	17100
Nc1nc(=O)n([C@@H]2O[C@H](CO)[C@@H](O)[C@@H]2F)cc1/C=C/I	> 200000

Tested on: Human alphaherpesvirus 1
Experiment: Antiviral activity against herpes simplex type-1 expressed as ED50
Assay type: functional
Conditions: read-out: ED50 (the source's name)
Summary of the method: as §1

Compound	EC50 [nM]
O=c1[nH]c(=O)n([C@@H]2O[C@H](CO)[C@@H](O)[C@@H]2F)cc1/C=C/Cl	59
O=c1[nH]c(=O)n([C@@H]2O[C@H](CO)[C@@H](O)[C@@H]2F)cc1/C=C/Br	67
Cc1cn([C@@H]2O[C@H](CO)[C@@H](O)[C@@H]2F)c(=O)nc1N	6
O=c1[nH]c(=O)n([C@@H]2O[C@H](CO)[C@@H](O)[C@@H]2F)cc1/C=C/I	37
Cc1cn([C@@H]2O[C@H](CO)[C@@H](O)[C@@H]2F)c(=O)[nH]c1=O [5-METHYL-2'-FLUOROARAURACIL]	10
C=Cc1cn([C@@H]2O[C@H](CO)[C@@H](O)[C@@H]2F)c(=O)[nH]c1=O	9
C[Si](C)(C)C#Cc1cn([C@@H]2O[C@H](CO)[C@@H](O)[C@@H]2F)c(=O)[nH]c1=O	5700
Nc1nc(=O)n([C@@H]2O[C@H](CO)[C@@H](O)[C@@H]2F)cc1/C=C/I	88

Tested on: P815
Experiment: In vitro inhibitory activity against P815/ara-C cell line
Assay type: functional
Conditions: Mus musculus, read-out: ID50 (the source's name)
Summary of the method: as §2

Compound	IC50 [nM]
Cc1cn([C@@H]2O[C@H](CO)[C@@H](O)[C@@H]2F)c(=O)[nH]c1=O [5-METHYL-2'-FLUOROARAURACIL]	12400
C=Cc1cn([C@@H]2O[C@H](CO)[C@@H](O)[C@@H]2F)c(=O)[nH]c1=O	32800
C[Si](C)(C)C#Cc1cn([C@@H]2O[C@H](CO)[C@@H](O)[C@@H]2F)c(=O)[nH]c1=O	107000

Tested on: Human alphaherpesvirus 1 (HSV-1)
Experiment: Ratio of ID50/ID90 in HSV-1 in fected cells
Assay type: ADME, organism-based
Conditions: human alphaherpesvirus 1, HSV-1 infected cells; read-out: Therapeutic index
Summary of the method: as §3

Compound	selectivity ratio
Cc1cn([C@@H]2O[C@H](CO)[C@@H](O)[C@@H]2F)c(=O)nc1N	31

Tested on: L1210
Experiment: In vitro inhibitory activity against L1212/0 cell line
Assay type: functional
Conditions: Mus musculus, read-out: ID50 (the source's name)
Summary of the method: as §2

Compound	IC50 [nM]
Cc1cn([C@@H]2O[C@H](CO)[C@@H](O)[C@@H]2F)c(=O)[nH]c1=O [5-METHYL-2'-FLUOROARAURACIL]	2950
C=Cc1cn([C@@H]2O[C@H](CO)[C@@H](O)[C@@H]2F)c(=O)[nH]c1=O	29000
C[Si](C)(C)C#Cc1cn([C@@H]2O[C@H](CO)[C@@H](O)[C@@H]2F)c(=O)[nH]c1=O	17800
